In ChEMBL document CHEMBL1136239, “Bicyclo[2.2.1]heptanes as novel triple re-uptake inhibitors for the treatment of depression” (Bioorg Med Chem Lett, 2003):

Experiments:
[1] = target: T1, Sodium-dependent dopamine transporter (Homo sapiens, UniProt Q01959); assay: In vitro inhibition of DA re-uptake into synaptosome; format: functional, tissue-based, Brain
[2] = target: T1, Sodium-dependent dopamine transporter; assay: Displacement of [3H]WIN-35428 from Dopamine transporter
In short: (§1)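 Radioligand binding: inhibitory binding constants measured against a known radiolabelled re-uptake inhibitor. Ligands were [3H]citalopram for SERT, [3H]WIN35,428 for DAT and [3H]nisoxetine for NET. Values are means of three experiments; minimum significant ratio < 3.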

[3] = target: T2, Sodium-dependent serotonin transporter (Homo sapiens, UniProt P31645); assay: In vitro ability of compound to inhibit 5-HT re-uptake of radiolabeled [3H]-tritium transmitter into synaptosome; format: tissue-based, Brain
T2 sequence (P31645 whole entry): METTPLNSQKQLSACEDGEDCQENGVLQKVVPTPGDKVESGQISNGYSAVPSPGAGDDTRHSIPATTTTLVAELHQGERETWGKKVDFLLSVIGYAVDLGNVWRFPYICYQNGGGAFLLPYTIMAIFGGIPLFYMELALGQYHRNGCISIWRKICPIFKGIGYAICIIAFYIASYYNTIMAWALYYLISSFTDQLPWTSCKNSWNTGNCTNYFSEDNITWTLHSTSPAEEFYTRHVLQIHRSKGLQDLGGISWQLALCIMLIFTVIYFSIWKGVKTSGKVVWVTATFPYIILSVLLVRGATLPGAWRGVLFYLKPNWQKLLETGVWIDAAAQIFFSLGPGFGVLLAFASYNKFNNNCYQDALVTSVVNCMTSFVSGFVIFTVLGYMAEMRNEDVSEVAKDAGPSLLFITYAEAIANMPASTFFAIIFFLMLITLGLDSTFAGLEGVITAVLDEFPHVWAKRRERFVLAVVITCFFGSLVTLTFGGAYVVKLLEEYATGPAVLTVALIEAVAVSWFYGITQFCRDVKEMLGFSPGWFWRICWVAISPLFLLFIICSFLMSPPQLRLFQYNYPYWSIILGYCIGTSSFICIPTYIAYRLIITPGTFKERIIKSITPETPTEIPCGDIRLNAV

[4] = target: T2, Sodium-dependent serotonin transporter; assay: Displacement of [3H]-citalopram from Serotonin transporter; in short: as §1
[5] = target: Sodium-dependent serotonin transporter (Mus musculus) (UniProt Q60857); assay: In vivo potentiation of compound towards Serotonin transporter after po administration; format: functional, organism-based
Sequence of Sodium-dependent serotonin transporter (Mus musculus) (Q60857 whole entry): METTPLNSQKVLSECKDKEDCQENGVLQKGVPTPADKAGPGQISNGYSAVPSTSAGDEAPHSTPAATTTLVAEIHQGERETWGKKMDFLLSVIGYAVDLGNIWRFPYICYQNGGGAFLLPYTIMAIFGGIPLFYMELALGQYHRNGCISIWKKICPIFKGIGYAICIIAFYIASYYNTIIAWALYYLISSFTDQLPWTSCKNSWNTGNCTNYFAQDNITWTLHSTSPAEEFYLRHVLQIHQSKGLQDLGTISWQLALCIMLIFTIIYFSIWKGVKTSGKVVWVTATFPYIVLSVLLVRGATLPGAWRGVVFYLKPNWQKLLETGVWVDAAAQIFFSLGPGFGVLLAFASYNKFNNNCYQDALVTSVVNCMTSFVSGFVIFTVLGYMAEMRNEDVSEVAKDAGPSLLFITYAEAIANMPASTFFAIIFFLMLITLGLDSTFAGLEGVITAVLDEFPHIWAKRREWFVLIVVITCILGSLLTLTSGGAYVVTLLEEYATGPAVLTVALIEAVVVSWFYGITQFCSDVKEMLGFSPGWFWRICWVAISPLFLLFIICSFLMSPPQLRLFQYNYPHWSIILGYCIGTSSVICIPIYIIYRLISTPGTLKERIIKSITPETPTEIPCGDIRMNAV
In short: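 Oral dosing, read-out from the 5-HTP test. The value is the minimum effective dose (EDmin) in mg/kg po.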

[6] = target: T3, Sodium-dependent noradrenaline transporter (Homo sapiens, UniProt P23975); assay: Displacement of [3H]-Nisoxetine from norepinephrine transporter
T3 sequence (P23975 whole entry): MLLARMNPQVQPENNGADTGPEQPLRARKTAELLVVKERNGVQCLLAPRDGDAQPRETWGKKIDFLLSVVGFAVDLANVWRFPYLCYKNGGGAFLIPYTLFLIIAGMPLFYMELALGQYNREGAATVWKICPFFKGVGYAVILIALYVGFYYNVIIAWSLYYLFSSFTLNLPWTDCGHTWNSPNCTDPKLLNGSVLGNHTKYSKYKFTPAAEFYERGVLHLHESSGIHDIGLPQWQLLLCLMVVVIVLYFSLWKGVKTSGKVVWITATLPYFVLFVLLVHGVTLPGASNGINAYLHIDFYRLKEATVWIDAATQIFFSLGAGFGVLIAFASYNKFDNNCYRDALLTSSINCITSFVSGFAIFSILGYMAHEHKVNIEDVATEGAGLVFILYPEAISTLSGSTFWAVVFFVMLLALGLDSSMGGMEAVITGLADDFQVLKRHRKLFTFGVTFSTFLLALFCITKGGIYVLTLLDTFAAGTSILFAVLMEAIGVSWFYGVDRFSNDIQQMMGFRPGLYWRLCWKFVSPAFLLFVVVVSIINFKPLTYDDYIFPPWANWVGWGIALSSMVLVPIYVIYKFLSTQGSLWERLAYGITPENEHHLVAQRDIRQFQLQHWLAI

[7] = target: Sodium-dependent dopamine transporter (Mus musculus) (UniProt Q61327); assay: In vivo potentiation of compound towards Dopamine transporter after po administration was determined in mouse using mouse locomotor activity […]; format: functional, organism-based
Sequence of Sodium-dependent dopamine transporter (Mus musculus) (Q61327 whole entry): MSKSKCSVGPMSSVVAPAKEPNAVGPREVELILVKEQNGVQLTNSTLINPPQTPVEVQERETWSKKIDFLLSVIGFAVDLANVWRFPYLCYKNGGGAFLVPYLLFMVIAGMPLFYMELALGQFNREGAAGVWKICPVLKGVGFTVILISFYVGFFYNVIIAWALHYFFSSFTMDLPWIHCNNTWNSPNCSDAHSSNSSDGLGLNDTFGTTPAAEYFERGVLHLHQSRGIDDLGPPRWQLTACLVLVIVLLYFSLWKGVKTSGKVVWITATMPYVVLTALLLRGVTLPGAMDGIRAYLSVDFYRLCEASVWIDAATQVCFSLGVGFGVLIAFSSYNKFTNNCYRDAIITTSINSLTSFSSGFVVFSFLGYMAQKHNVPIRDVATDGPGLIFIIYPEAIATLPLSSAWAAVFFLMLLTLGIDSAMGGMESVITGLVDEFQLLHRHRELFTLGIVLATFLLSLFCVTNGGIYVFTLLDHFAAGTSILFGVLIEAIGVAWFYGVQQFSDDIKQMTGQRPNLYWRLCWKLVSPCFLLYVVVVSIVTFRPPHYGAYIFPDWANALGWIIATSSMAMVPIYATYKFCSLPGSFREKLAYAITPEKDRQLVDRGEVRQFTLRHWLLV
In short: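 Given by mouth and assessed in the MLA (locomotor activity) test. Reported as the minimum effective dose (EDmin), mg/kg po.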

[8] = target: Sodium-dependent noradrenaline transporter (Mus musculus) (UniProt O55192); assay: In vivo potentiation of compound towards norepinephrine transporter after po administration was determined in mouse using mouse apomorphine hypothermia; format: functional, organism-based
Sequence of Sodium-dependent noradrenaline transporter (Mus musculus) (O55192 whole entry): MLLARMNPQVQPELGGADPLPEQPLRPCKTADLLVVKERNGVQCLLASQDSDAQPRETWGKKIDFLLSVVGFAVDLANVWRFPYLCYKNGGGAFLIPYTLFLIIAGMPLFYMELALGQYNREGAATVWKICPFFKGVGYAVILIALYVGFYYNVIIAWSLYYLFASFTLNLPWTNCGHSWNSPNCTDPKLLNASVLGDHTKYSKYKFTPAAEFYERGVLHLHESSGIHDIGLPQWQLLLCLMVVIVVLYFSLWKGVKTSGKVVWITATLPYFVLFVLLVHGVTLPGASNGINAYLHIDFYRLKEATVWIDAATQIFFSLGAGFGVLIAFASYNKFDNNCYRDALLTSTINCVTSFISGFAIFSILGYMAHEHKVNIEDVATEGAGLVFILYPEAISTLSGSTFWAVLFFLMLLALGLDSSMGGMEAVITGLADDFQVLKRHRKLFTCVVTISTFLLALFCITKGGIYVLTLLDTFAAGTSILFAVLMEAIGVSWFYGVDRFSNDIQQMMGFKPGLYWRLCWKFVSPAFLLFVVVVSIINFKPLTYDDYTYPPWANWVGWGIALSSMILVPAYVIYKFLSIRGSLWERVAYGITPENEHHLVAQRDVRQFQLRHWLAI
In short: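 Apomorphine (APO) test after oral administration. The result is expressed as the minimum effective dose (EDmin), mg/kg po.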

[9] = target: T3, Sodium-dependent noradrenaline transporter; assay: In vitro inhibition of [3H]NE re-uptake into synaptosome; format: functional, tissue-based, Brain
[10] = target: T3, Sodium-dependent noradrenaline transporter; assay: Compound was tested for its ability to displace […] from norepinephrine transporter

T1 sequence (Q01959 whole entry): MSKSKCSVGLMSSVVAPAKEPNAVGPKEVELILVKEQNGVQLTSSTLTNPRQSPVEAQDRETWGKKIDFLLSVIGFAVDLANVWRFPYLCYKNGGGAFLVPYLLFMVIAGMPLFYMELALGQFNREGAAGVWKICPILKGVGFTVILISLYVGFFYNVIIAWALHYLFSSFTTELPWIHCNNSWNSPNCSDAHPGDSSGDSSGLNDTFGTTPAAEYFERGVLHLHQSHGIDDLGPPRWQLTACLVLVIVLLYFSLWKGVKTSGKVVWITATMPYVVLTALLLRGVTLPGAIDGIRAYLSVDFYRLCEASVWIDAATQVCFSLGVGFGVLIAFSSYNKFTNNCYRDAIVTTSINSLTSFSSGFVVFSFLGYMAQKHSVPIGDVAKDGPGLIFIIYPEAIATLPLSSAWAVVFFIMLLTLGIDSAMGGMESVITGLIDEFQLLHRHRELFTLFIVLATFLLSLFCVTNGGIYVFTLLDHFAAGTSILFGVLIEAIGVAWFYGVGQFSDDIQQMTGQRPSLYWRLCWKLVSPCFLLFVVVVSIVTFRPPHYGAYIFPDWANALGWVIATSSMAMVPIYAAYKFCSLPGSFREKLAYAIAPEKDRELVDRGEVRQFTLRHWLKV

| SMILES | IC50 [1] [nM] | Ki [2] [nM] | IC50 [3] [nM] | Ki [4] [nM] | EDmin [5] [mg/kg] | Ki [6] [nM] | EDmin [7] [mg/kg] | EDmin [8] [mg/kg] | IC50 [9] [nM] | Ki [10] [nM] |
| --- | --- | --- | --- | --- | --- | --- | --- | --- | --- | --- |
| CN(C)C[C@@H]1C2CCC(C2)[C@H]1c1ccc2ccccc2c1 (stereo partly specified) | 93 | 38 | 20 | 5.8 | > 20 |  |  |  |  |  |
| CNC[C@H]1C2CCC(C2)[C@@H]1c1ccc2ccccc2c1 (stereo partly specified) | 86 | 41 | 9 | 3.6 |  |  |  |  |  |  |
| CN(C)C[C@H]1C2CCC(CC2)[C@@H]1c1cccc(Cl)c1 | 165 | 64 | 303 | 25 |  |  |  |  |  |  |
| CNC[C@H]1C2CCC(C2)[C@@H]1c1ccc2cc(F)ccc2c1 (stereo partly specified) |  | 72 |  | 4.4 |  | 316 |  |  |  |  |
| CN(C)C[C@H]1C2CCC(C2)[C@@H]1c1ccc2ccccc2c1 (stereo partly specified) | 76 | 25 | 9 | 2.3 | 5 |  | 40 | 25 |  |  |
| CN(C)CC1C2CCC(C2)C1c1cccc2ccccc12 (stereo unspecified) | 1510 | 430 | 93 | 52 |  |  |  |  |  |  |
| COc1ccc2cc([C@H]3C4CCC(C4)[C@@H]3CN(C)C)ccc2c1 (stereo partly specified) |  | 64 |  | 25 |  | 68 |  |  |  |  |
| CN(C)C[C@@H]1C2CCC(CC2)[C@@H]1c1ccc(Cl)c(Cl)c1 | 28 | 7.2 | 270 | 57 |  |  |  |  | 22 | 44 |
| CN(C)C[C@H]1C2CCC(C2)[C@@H]1c1ccc2cc(F)ccc2c1 (stereo partly specified) |  | 50 |  | 2.6 |  | 385 |  |  |  |  |
| CN(C)C[C@H]1C2CCC(C2)[C@@H]1c1ccc2cc(O)ccc2c1 (stereo partly specified) |  | 6 |  | 47 |  | 50 |  |  |  |  |
| CNC[C@H]1C2CCC(C2)[C@@H]1c1ccc2cc(OC)ccc2c1 (stereo partly specified) |  | 60 |  | 12 |  | 120 |  |  |  |  |
| CN(C)CC1C2CCC(C2)C1c1ccc2ccccc2c1 (stereo unspecified) | 95 | 18 | 10 | 2.8 |  |  |  |  |  |  |
| CNCC1C2CCC(C2)C1c1ccc2ccccc2c1 (stereo unspecified) | 87 | 25 | 50 | 4.9 | 20 |  | 25 | 20 |  |  |
